Test results reported in ChEMBL document CHEMBL1138845, “Design of non-nucleoside inhibitors of HIV-1 reverse transcriptase with improved drug resistance properties. 2” (J Med Chem, 2004).

What was measured:
HeLa [1] = experiment: Inhibitory concentration against human immunodeficiency virus type 1 (with K103N/G190A resistant mutation) was determined in HeLa-CD4 MAGI assay; format: functional, cell-based
Summary of the method: (§1)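 Tested against a panel of recombinant, isogenic HIV-1 viruses, wild type and NNRTI-resistant strains carrying engineered single or double RT mutations. The readout was IC50.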

HeLa [2] = experiment: Inhibitory concentration against human immunodeficiency virus type 1 (with K103N resistant mutation) was determined in HeLa-CD4 MAGI assay; format: functional, cell-based; summary of the method: as §1
HeLa [3] = experiment: Inhibitory concentration against human immunodeficiency virus type 1 (with Y181C resistant mutation) was determined in HeLa-CD4 MAGI assay; format: functional, cell-based; summary of the method: as §1
HeLa [4] = experiment: Inhibitory concentration against human immunodeficiency virus type 1 (with Y188C resistant mutation) was determined in HeLa-CD4 MAGI assay; format: functional, cell-based; summary of the method: as §1
MT4 [5] = experiment: Ratio of cytotoxic concentration to that of inhibitory concentration as selectivity index was determined by MT-4 assay; format: functional, Homo sapiens
Summary of the method: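 Index is the IC50 in uninfected MT4 cells divided by the antiviral IC50 in MT4 cells infected with wild-type HIV-1 or the nevirapine-resistant strain carrying RT mutation Y181C.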

[6] = tested on: Human immunodeficiency virus 1; experiment: Inhibitory concentration against wild type human immunodeficiency virus type 1 was determined by recombinant virus assay; format: functional, organism-based
Summary of the method: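 Isogenic recombinant HIV-1 carrying wild-type RT, tested in parallel with a panel of NNRTI-resistant RT mutants built on the same background; activity reported as IC50.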

HeLa [7] = experiment: Inhibitory concentration against human immunodeficiency virus type 1 (with V108I/Y181C resistant mutation) was determined in HeLa-CD4 MAGI assay; format: functional, cell-based; summary of the method: as §1
MT4 [8] = experiment: Inhibitory concentration against wild type human immunodeficiency virus type 1 was determined by MT-4 assay; format: functional, cell-based
HeLa [9] = experiment: Inhibitory concentration against human immunodeficiency virus type 1 (with V106A/Y181C resistant mutation) was determined in HeLa-CD4 MAGI assay; format: functional, cell-based; summary of the method: as §1
HeLa [10] = experiment: Inhibitory concentration against human immunodeficiency virus type 1 (with G190A resistant mutation) was determined in HeLa-CD4 MAGI assay; format: functional, cell-based; summary of the method: as §1
HeLa [11] = experiment: Inhibitory concentration against human immunodeficiency virus type 1 (with V106A resistant mutation) was determined in HeLa-CD4 MAGI assay; format: functional, cell-based; summary of the method: as §1
HeLa [12] = experiment: Inhibitory concentration against human immunodeficiency virus type 1 (with K103N/Y181C resistant mutation) was determined in HeLa-CD4 MAGI assay; format: functional, cell-based; summary of the method: as §1
HeLa [13] = experiment: Inhibitory concentration against human immunodeficiency virus type 1 (with K103N/V108I resistant mutation) was determined in HeLa-CD4 MAGI assay; format: functional, cell-based; summary of the method: as §1
HeLa [14] = experiment: Inhibitory concentration against human immunodeficiency virus type 1 (with V108I resistant mutation) was determined in HeLa-CD4 MAGI assay; format: functional, cell-based; summary of the method: as §1
MT4 [15] = experiment: Inhibitory concentration against nevirapine resistant strain (with Y181C mutation in HIV-1 RT gene) of human immunodeficiency virus type 1 was determined by MT-4 assay; format: functional, cell-based

Compound	IC50 (HeLa [1])	IC50 (HeLa [2])	IC50 (HeLa [3])	IC50 (HeLa [4])	Ratio (MT4 [5])	IC50 [6]	IC50 (HeLa [7])	IC50 (MT4 [8])	IC50 (HeLa [9])	IC50 (HeLa [10])	IC50 (HeLa [11])	IC50 (HeLa [12])	IC50 (HeLa [13])	IC50 (HeLa [14])	IC50 (MT4 [15])
CCCc1c(O)nc2ccc(Br)cc2c1OC1CCCC1	> 2000 nM	> 2000 nM	> 2000 nM	9 nM	>40000	49 nM	520 nM	120 nM	> 2000 nM	32 nM	430 nM	> 2000 nM	> 2000 nM	120 nM	1700 nM
CCCc1c(O)nc2ccc(F)cc2c1OC#CC1CC1	490 nM	> 2000 nM	1 nM	290 nM	>8000	66 nM	370 nM	72 nM	380 nM	21 nM	440 nM	1400 nM	> 2000 nM	160 nM	81 nM
CCCc1c(O)nc2ccc(Cl)cc2c1OC1CCC1	> 2000 nM	> 2000 nM	1700 nM	290 nM	>8000	300 nM	> 2000 nM	470 nM	> 2000 nM	220 nM	> 2000 nM	> 2000 nM	> 2000 nM	690 nM	2500 nM
CC(C)c1c(O)nc2ccc(F)cc2c1OCC1CCC1	530 nM	1700 nM	280 nM	30 nM	>500	49 nM	700 nM	26 nM	> 2000 nM	16 nM	1900 nM	> 2000 nM	> 2000 nM	440 nM	230 nM
CCCc1c(O)nc2ccc(OC)cc2c1OC1CCCC1	> 2000 nM	> 2000 nM	710 nM	160 nM	>40000	420 nM	> 2000 nM	1010 nM	> 2000 nM	710 nM	> 2000 nM	> 2000 nM	> 2000 nM	540 nM	24000 nM
CCCc1c(O)nc2ccc(Cl)cc2c1OCC1CCCCC1	> 2000 nM	> 2000 nM	690 nM	23 nM	>40000	1200 nM	1000 nM	5100 nM	> 2000 nM	260 nM	> 2000 nM	> 2000 nM	> 2000 nM	> 2000 nM	1300 nM
Cc1c(O)nc2ccc(F)cc2c1OCC1CCC1	> 2000 nM	> 2000 nM	> 2000 nM	840 nM	>8000	610 nM	> 2000 nM	990 nM	> 2000 nM	250 nM	> 2000 nM	> 2000 nM	> 2000 nM	1700 nM	3900 nM
CCOc1c(O)nc2ccc(Cl)cc2c1OCC1CCC1	> 2000 nM	> 2000 nM	> 2000 nM	390 nM	>8000	340 nM	> 2000 nM	290 nM	> 2000 nM	170 nM	> 2000 nM	> 2000 nM	> 2000 nM	890 nM	2090 nM
CCc1c(O)nc2ccc(F)cc2c1OC#CC1CC1	68 nM	420 nM	24 nM	100 nM	>8000	25 nM	130 nM	25 nM	230 nM	6 nM	340 nM	300 nM	240 nM	60 nM	15 nM
CCOc1c(O)nc2ccc(F)cc2c1OCC1CCC1	> 2000 nM	> 2000 nM	> 2000 nM	360 nM	>8000	580 nM	> 2000 nM	470 nM	> 2000 nM	86 nM	> 2000 nM	> 2000 nM	> 2000 nM	1500 nM	1070 nM
CCc1c(O)nc2ccc(F)cc2c1OCC1CCC1	1100 nM	270 nM	390 nM	130 nM	>8000	89 nM	870 nM	39 nM	> 2000 nM	110 nM	1700 nM	> 2000 nM	> 2000 nM	250 nM	230 nM
CCC(C)C#COc1c(C(C)C)c(O)nc2ccc(F)cc12 (stereo not given)	230 nM	540 nM	84 nM	21 nM	>6500	28 nM	140 nM	17 nM	130 nM	21 nM	420 nM	640 nM	> 2000 nM	110 nM	32 nM
CCCc1c(O)nc2ccc(F)cc2c1OC1CCCC1	> 2000 nM	> 2000 nM	1800 nM	42 nM	>40000	150 nM	> 2000 nM	150 nM	> 2000 nM	370 nM	> 2000 nM	> 2000 nM	> 2000 nM	350 nM	1300 nM
CCCc1c(O)nc2ccc(Cl)cc2c1OC1CCCC1	> 2000 nM	> 2000 nM	> 2000 nM	31 nM	>40000	60 nM	670 nM	96 nM	> 2000 nM	25 nM	270 nM	> 2000 nM	> 2000 nM	200 nM	1700 nM
CC(C)Cc1c(O)nc2ccc(Cl)cc2c1OC1CCCC1	> 2000 nM	> 2000 nM	37 nM	59 nM	>40000	150 nM	1100 nM	52 nM	> 2000 nM	42 nM	1500 nM	> 2000 nM	> 2000 nM	280 nM	1600 nM
CCCc1c(O)nc2ccc(Cl)cc2c1OCC1CC1	> 2000 nM	> 2000 nM	210 nM	89 nM	>40000	120 nM	1700 nM	1100 nM	> 2000 nM	49 nM	630 nM	> 2000 nM	> 2000 nM	200 nM	8300 nM
CCCc1c(O)nc2ccc(F)c([N+](=O)[O-])c2c1OCC1CCC1	> 2000 nM	> 2000 nM	> 2000 nM	250 nM	>8000	1100 nM	> 2000 nM	1200 nM	1000 nM	540 nM	> 2000 nM	> 2000 nM	> 2000 nM	~1000 nM	1800 nM
CCCc1c(O)nc2ccccc2c1OC1CCCC1	> 2000 nM	> 2000 nM	630 nM	180 nM	>40000	350 nM	> 2000 nM	380 nM	> 2000 nM	270 nM	> 2000 nM	> 2000 nM	> 2000 nM	1220 nM	3900 nM
